We go through 17 molecules from ChEMBL document CHEMBL1817604, “Synthesis and biological evaluation of 1-(4'-Indolyl and 6'-Quinolinyl) indoles as a new class of potent anticancer agents” (Eur J Med Chem, 2011).

Test [1] deals with NCI-H460. Kind of test: Antiproliferative activity against human H460 cells after 72 hrs by methylene blue assay. Type of test: functional, cell-based. The conditions noted are these: NCI-H460, 72 h. In short, it runs like this: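 Log-phase cells seeded at 5000 cells/mL/well in 24-well plates, then exposed to compound.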
For test [2], the system named is HT-29. Kind of test: Antiproliferative activity against human HT-29 cells after 72 hrs by methylene blue assay. The class given is functional, cell-based. The conditions noted are these: HT-29, 72 h. In short, it runs like this: (§1)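 Lines kept in RPMI-1640 with 5% fetal bovine serum. Log-phase cells seeded at 5000 cells/mL/well in 24-well plates, then exposed to compound.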

Test [3] is described as follows: Antiproliferative activity against human KB-VIN10 cells over-expressing P-gp 170/MDR1 after 72 hrs by methylene blue assay. Type of test: functional, cell-based. The conditions noted are these: KB-VIN10, 72 h. The procedure, abridged: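 KB-VIN10 is a P-gp 170/MDR1-overexpressing subline derived from KB by continuous exposure to rising vincristine. It is maintained in growth medium with 10 nM vincristine. Log-phase cells seeded at 5000 cells/mL/well in 24-well plates before compound exposure.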

The subject of test [4] is MKN-45. As to the kind of experiment: Antiproliferative activity against human MKN45 cells after 72 hrs by methylene blue assay. Type of test: functional, cell-based. The conditions noted are these: MKN-45, 72 h. In short, it runs like this:
as §1

Test [5] deals with KB. As to the kind of experiment: Antiproliferative activity against human KB cells after 72 hrs by methylene blue assay. The class given is functional, cell-based. In short, it runs like this:
as §1

The nature of test [6]: Inhibition of bovine brain tubulin polymerization after 30 mins by turbidimetry analysis.
The species named for test [7] is Bos taurus. As to the kind of experiment: Displacement of [3H]colchicine from biotin-labeled bovine brain tubulin at 5 uM after 2 hrs by liquid scintillation counter. (Loss of bound radioactivity is the signal in a displacement assay; it reports binding, not function.)
Test [8] can be described thus: Inhibition of tubulin polymerization. In short, it runs like this:
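Bovine brain MAP-rich tubulin, 4 mg/mL in 100 mM PIPES (pH 6.9), 2 mM MgCl₂, 1 mM GTP, […] per well, with test compound or 2% (v/v) DMSO control. Turbidity read at 350 nm, 37 °C, every 30 s for 30 min.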

Molecules are shown by their SMILES. Where only a bound is given, the exact number is not on record here.

`COc1cc2c(ccn2-c2ccnc3ccccc23)c(OC)c1OC`: the IC50 (usually the concentration needed to halve the response being measured) in test [1] turned out to be 318 nM; in test [2], 329 nM; in test [3], 130 nM; in test [4], 197 nM; in test [5] it was 216 nM.
As for `COc1cc2c(ccn2-c2cccc3c2ccn3C)c(OC)c1OC`, the IC50 in test [1] is 49 nM; in test [6] it was 1700 nM; in test [2], 44 nM; in test [3], 25 nM; in test [4], 40 nM; in test [5], 32 nM. This molecule gave an Activity in test [7] of 83%.
In the case of `COc1cc2c(ccn2-c2ccc3ncncc3c2)c(OC)c1OC`, the IC50 in test [1] came to 7520 nM; in test [2] it was 8140 nM; in test [3] it was 3450 nM; in test [4], 4310 nM; in test [5] it was 7950 nM.
With `COc1ccc(-n2ccc3c(OC)c(OC)c(OC)cc32)c(N)c1`, the IC50 was determined as 96 nM in test [1]; 4700 nM in test [6]; 101 nM in test [2]; 50 nM in test [3]; 49 nM in test [4]; 102 nM in test [5]. For the same molecule, the Activity in test [7] turned out to be 44%.
Regarding `COc1cc2c(ccn2-c2cccc3ncccc23)c(OC)c1OC`, the IC50 was found to be 955 nM in test [1]; 921 nM in test [2]; 535 nM in test [3]; 682 nM in test [4]; 900 nM in test [5].
On to `COc1ccc(-n2ccc3c(OC)c(OC)c(OC)cc32)cc1O`, for which the concentration for half-maximal inhibition (IC50) was 737 nM in test [1]; 6400 nM in test [2]; 68 nM in test [3]; 5900 nM in test [4]; 131 nM in test [5].
On to `COc1ccc2c(-n3ccc4c(OC)c(OC)c(OC)cc43)cn(C)c2c1`, for which the concentration for half-maximal inhibition (IC50) in test [1] was 81 nM; in test [2], 81 nM; in test [3] it was 40 nM; in test [4], 59 nM; in test [5], 85 nM.
With `COc1cc2c(c(OC)c1OC)-c1ccc(OC)c(=O)cc1[C@@H](NC(C)=O)CC2` [COLCHICINE], the IC50 in test [2] worked out at 15 nM; in test [3], 121 nM; in test [4], 12 nM; in test [5], 10 nM.
On to `COc1ccc2nc(-n3ccc4c(OC)c(OC)c(OC)cc43)ccc2c1`, for which the half-inhibitory concentration (IC50) in test [1] was determined as 6170 nM; in test [2], 3650 nM; in test [3], 9110 nM; in test [4] it was 11500 nM; in test [5], 7370 nM.
Turning to `COc1ccc(/C=C\c2cc(OC)c(OC)c(OC)c2)cc1O` [COMBRETASTATIN A4], the 50% inhibitory concentration (IC50) in test [1] stood at 2.3 nM; in test [2] it was 94 nM; in test [3], 0.7 nM; in test [4], 4.8 nM; in test [5] it was 2 nM. The molecule also showed an Activity in test [7] of 97%.
For `COc1cc2c(ccn2-c2ccc3occc3c2)c(OC)c1OC`, the half-maximal inhibitory concentration (IC50) in test [1] came to 690 nM; in test [2], 646 nM; in test [3], 265 nM; in test [4] it was 322 nM; in test [5], 537 nM.
Taken in the same sequence, the figures for `COc1cc2c(ccn2-c2ccc(N(C)C)cc2)c(OC)c1OC` were 172 nM, 148 nM, 63 nM, 105 nM and 148 nM.
In the case of `COc1ccc2ccc3cc(OC)c(OC)c(OC)c3c2c1`, in test [8], the IC50 is more than 40000 nM.
On to `COc1cc2c(ccn2-c2ccc3c(ccn3C)c2)c(OC)c1OC`, for which the 50% inhibitory concentration (IC50) stood at 76 nM in test [1]; 2700 nM in test [6]; 74 nM in test [2]; 53 nM in test [3]; 40 nM in test [4]; 73 nM in test [5]. Besides, in test [7], the Activity amounted to 65%.
As to `COc1ccc(-n2ccc3c(OC)c(OC)c(OC)cc32)cc1`, the IC50 in test [1] is 198 nM; in test [2], 179 nM; in test [3] it was 135 nM; in test [4], 145 nM; in test [5], 186 nM.
With `COc1ccc(-n2ccc3c(OC)c(OC)c(OC)cc32)cc1N`, the IC50 in test [1] is 2390 nM; in test [2], 4150 nM; in test [3], 1380 nM; in test [4], 1540 nM; in test [5] it was 3250 nM.
`COc1cc2c(ccn2-c2ccc3ncccc3c2)c(OC)c1OC`: the 50% inhibitory concentration (IC50) in test [1] worked out at 31 nM; in test [6], 2700 nM; in test [2] it was 34 nM; in test [3] it was 11 nM; in test [4] it was 24 nM; in test [5] it was 18 nM. Moreover, the Activity in test [7] was found to be 72%.
